Legend:
human erythrocytes = assay: Hemolysis assay; format: cell-based; conditions: 1% human erythrocytes in PBS, 10 minutes at 37°C; up to 1.0 mg/mL; OD 540 nm
Method in brief: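 Erythrocytes from EDTA blood of 4 human donors, washed 3 times in PBS to remove plasma and buffy coat. A 1% suspension in PBS was incubated with or without test peptide for 10 min at 37°C. Hemoglobin in the supernatant was read at 540 nm and expressed as percentage of Triton X-100 lysis; mean±SD.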

[1] = test system: human monocyte‐derived macrophages; assay: Cellular cholesterol efflux in human monocyte-derived macrophages; format: cell-based; conditions: 20 μg/mL, 4 hours, n=4 to 5
Method in brief: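 Human peripheral blood monocyte-derived macrophages isolated by Lymphoprep gradient. Cells were radiolabelled with ³H-cholesterol and kept in serum-free medium containing 0.2% BSA. Efflux to 20 μg/mL acceptor (apoA-I or test peptide) or no acceptor was measured over 4 h.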

RAW264 macrophages = assay: Ex vivo cholesterol efflux mediated by plasma HDL of treated mice; format: in vivo; conditions: high-dose 50 mg/kg, 16 weeks; apoB-depleted plasma, 8Br-cAMP-treated RAW264 macrophages
Method in brief: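 Plasma collected after 16 weeks of i.p. treatment of high-fat-fed apoE−/− mice. ApoB-depleted plasma served as acceptor for ³H-cholesterol-labelled RAW264 macrophages. Macrophages were pretreated with 0.3 mmol/L 8Br-cAMP and kept in serum-free medium with 0.2% BSA.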

[2] = test system: mouse peritoneal macrophages; assay: Cellular cholesterol efflux in mouse peritoneal macrophages; format: cell-based; conditions: 20 μg/mL, 4 hours, n=4 to 5
Method in brief: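 Peritoneal macrophages taken from mice injected i.p. with 2 mL 2.9% thioglycollate 90 h earlier, and selected as cells adherent after 2 h. Cells were labelled with ³H-cholesterol and kept in serum-free medium with 0.2% BSA. Efflux to 20 μg/mL acceptor was measured over 4 h.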

Circular dichroism = format: physicochemical; conditions: CD spectra in water, 200 to 260 nm
Method in brief: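 Spectra of peptides and human apoA-I (17.8 to 178 μmol/L) recorded at 25°C in a thermostatted quartz cell with 0.1 mm path length, scanning 200–260 nm. Results expressed as mean residue ellipticity (deg cm² dmol⁻¹).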

[3] = test system: monocyte‐derived macrophages from an ABCA1‐deficient Tangier disease patient; format: cell-based, human; conditions: 20 μg/mL, 4 hours, n=4
Method in brief: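 Peripheral blood monocyte‑derived macrophages came from a healthy volunteer and a Tangier disease patient, with ethics approval and written consent. Cells were isolated by Lymphoprep density separation and labelled with ³H‑cholesterol. Efflux was run in serum‑free 0.2% BSA medium with or without 20 μg/mL human apoA‑I or test peptide for 4 h. n=4; mean±SD.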

- α‐helical conformation (CD spectra) (Circular dichroism): formed strong α‐helical conformations
Substance: H-ALEHLFTLYEKALKALEDLLKKLL-OH [FAMP5]
- red cell hemolysis (percentage of the Triton X‐100 lysis) (human erythrocytes): only limited effects
- cholesterol efflux [1]: induced cholesterol efflux significantly more than human apoA‐I
- ex vivo cholesterol efflux mediated by HDL of treated mice (RAW264 macrophages): significant increase
- cholesterol efflux [2]: induced cholesterol efflux significantly more than human apoA‐I
- cholesterol efflux in Tangier disease macrophages vs healthy subject [3]: suppressed

— PMC3698760 (Journal of the American Heart Association: Cardiovascular …, 2013)
